Experimental data: ChEMBL document CHEMBL4513216, “Probing the Open Global Health Chemical Diversity Library for Multistage-Active Starting Points for Next-Generation Antimalarials” (ACS Infect Dis, 2020)

Assay: Toxicity liver stage against HepG2, at 10uM
Type: cell-based
Design: test concentration 10 uM, cell line HepG2-A16-CD81EGFP
Conditions: human, HepG2-A16-CD81EGFP cells; read-out: INHIBITION
How it was run: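 Uninfected HepG2-A16-CD81EGFP cells, 3 × 10^3 per well, 1536-well, plated on prespotted compound at 10 μM final, parasite-free screening media added to match infected plates; puromycin 10 μM positive, DMSO 0.5% negative; run in parallel with 48 h PbLuc assay at 37 °C, 5% CO2; viability by CellTiter-Glo luminescence, normalized to controls.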

Row | SMILES | cytotoxicity at 10 µM [%]
1 | OCCN(Cc1nc(-c2ccc3c(c2)OCO3)no1)Cc1cccs1 | -0.191
2 | COc1ccc2c(c1)CN(C)C(=O)CCN2CC(O)C(C)(C)C (stereo unspecified) | 4.17
3 | NC(=O)CN1CC[C@@]2(O)CCCC[C@H]2[C@@H]1c1ccc2c(c1)OCO2 | 3.26
4 | CC(C)c1ccc2c(c1)C1(CC(=O)Nc3[nH]ncc31)C(=O)N2C (stereo unspecified) | -0.582
5 | CCCN1CCc2nc(SCc3ccccc3)[nH]c(=O)c2C1 | 0.279
6 | CCSc1ccccc1C(=O)NCCn1nc(C(F)(F)F)n(C)c1=O | 6.83
7 | O=C(CN1CCC(c2nnc(C(F)(F)F)o2)CC1)Nc1cccc(Cl)c1 | -1.53
8 | COc1cc(C(=O)NCCc2ccc(Cl)cc2)on1 | -0.295
9 | CCOc1ncc(NC(=O)c2ccco2)c(OCC)n1 | -1.76
10 | CCOC(=O)C1CCN(C(=O)c2cc(Br)ccc2-n2cnnn2)CC1 | -2.41
11 | CCN(CC)c1ncc(S(=O)(=O)c2cccc(C)c2)c(N)n1 | -0.707
12 | CCC(=O)c1ccccc1NN1c2ccccc2C(=O)C1(C)OC (stereo unspecified) | 8.57
13 | Cc1cc(C(F)(F)F)nn1CCCNC(=O)C1CCC1 | -12.2
14 | Cc1c(Cn2cc(Cl)c(N)n2)cnn1C | -5.18
15 | CCCc1nc(NCCCn2ccnc2)c2c(n1)c(C)nn2CC | 8.26
16 | CCc1cc(=O)n(CC(=O)N2CCC(C)CC2)c(-c2cccc(F)c2)n1 | 7.63
17 | Cc1c(NC(=O)c2ccc(Br)cc2)c(C(=O)N(C)C)nn1C | 3.65
18 | Cc1sc(Oc2ccccc2Cl)nc1C(=O)O | 1.95
19 | CC1(c2ncc(CN3CCOCC3)cn2)CCCCO1 (stereo unspecified) | 6.08
20 | CN(C)Cc1cnc(C2CCN(C(=O)c3ccc(F)cc3)C2)[nH]1 (stereo unspecified) | -1.92
21 | Nc1cc(-c2c[nH]nc2C2CCCN2CCCc2ccccc2)ccn1 (stereo unspecified) | 3.75
22 | COc1ccc(C2(NC(=O)c3ccc(=O)n(C)n3)CCCC2)cc1 | -0.308
23 | Cc1cc(C)n(CC2CCCN2Cc2ccc(F)cc2C#N)n1 (stereo unspecified) | 7.77

Row | SMILES | cytotoxicity at 10 µM [%]
24 | CCN(CC(O)c1ccc(C)cc1)C(=O)NC(C)C (stereo unspecified) | -7.74
25 | CC(O)CN1CCC(CN(C)Cc2cc(F)cc3cccnc23)CC1 (stereo unspecified) | -1.26
26 | COc1ccncc1NC(=O)C1(c2ccc(F)cc2)CCC1 | 1.52
27 | CN(CC(=O)N1CCCC1)C(=O)c1ccccc1F | 11.7
28 | CCC(CNC(=O)c1cccc(S(=O)(=O)NC)c1)N1CCCC1 (stereo unspecified) | -4.18
29 | Cc1cc(CN(C)C(=O)C(c2ccccc2)N2CCSCC2)no1 (stereo unspecified) | -1.49
30 | Cc1ccccc1C(NC(=O)CCCS(C)(=O)=O)C(C)(C)C (stereo unspecified) | -9.4
31 | COc1ccc(CNC2CCC(O)CC2)cc1OCCCC#N (stereo unspecified) | -2.56
32 | Cc1nnc(NCC(c2ccco2)N2CCCCC2)c(C#N)c1C (stereo unspecified) | -5.23
33 | CC(C)c1nc(C2CCCN(c3nccc(C(F)(F)F)n3)C2)no1 (stereo unspecified) | 5.83
34 | COCCn1ccc(NCc2scnc2C)n1 | -2.9
35 | N#CCCN(CCC#N)C(=O)c1ccc(COc2ccccc2C#N)o1 | -16.6
36 | CNC(=O)C(NC(C)=O)c1ccc(F)c(F)c1 (stereo unspecified) | -6.1
37 | Cc1nn(CCO)c(C)c1CNC1CCCCc2ccccc21 (stereo unspecified) | -2.42
38 | CN(C)CCn1c(=O)oc2ccc(NC(=O)N3CCCCCC3)cc21 | -3.59
39 | CN(Cc1cnn(C)c1)Cc1nc(Cc2cccc(Cl)c2)no1 | 6.53
40 | N#Cc1cccc(CNC(=O)NC2CCN(CC(F)F)CC2)c1 | 4.16
41 | Cc1ccc(-c2ccc(C(=O)NCC(N)=O)c(F)c2)cc1 | -0.758
42 | Cc1n[nH]c(C2CN(C(=O)c3ccc4c(c3)COC4)CCO2)n1 (stereo unspecified) | 17.4
43 | CC(CNC(=O)Nc1ccc(F)cc1-n1cccc1)N1CCOCC1 (stereo unspecified) | -8.71
44 | CCc1nncn1CCNC(=O)N1CCCC(Cc2nccn2C)C1 (stereo unspecified) | 0.548
45 | CN1CCC(N(C)C(=O)CCc2ccc(F)c(F)c2)C1=O (stereo unspecified) | -17.7
46 | O=C1NCCCCC1NS(=O)(=O)N1CCCCCC1 (stereo unspecified) | 4.15

Row | SMILES | cytotoxicity at 10 µM [%]
47 | CN(C)S(=O)(=O)c1ccc(CSCC(=O)NC(C)(C)C)o1 | -1.82
48 | CCC1c2ccccc2CCN1CCNS(C)(=O)=O (stereo unspecified) | 5.56
49 | Cn1cc(C(=O)O)c(-c2ccc(F)cc2F)n1 | -4.03
50 | O=S(=O)(N1CCCC1)N(Cc1ccccc1)CC1CCCO1 (stereo unspecified) | -0.966
51 | COc1ccccc1CNC(=O)C1=NN(c2ccc(C)cc2)C(=O)CN1 | 25.1
52 | C[S+]([O-])CCCNC(=O)c1cc(Br)c2c(c1)OCCO2 (stereo unspecified) | 16.9
53 | CN(C)C(=O)c1cn2cc(-c3cccc(Cl)c3)n(CC3CC3)c(=O)c2n1 | -1.62
54 | Cc1cccc(CN2CCN(C(=O)c3cc(Cl)c[nH]c3=O)CC2)c1 | 1.47
55 | NC(=O)N1CCCC(C(=O)N2CCc3c(nc(CC4CC4)[nH]c3=O)C2)C1 (stereo unspecified) | -13.8
56 | COc1ccccc1N1CCN(C(=O)CSC(C)C)C(C)C1 (stereo unspecified) | -3.97
57 | Cc1n[nH]c(C)c1CCNC(=O)Nc1ccc2c(c1)COC2 | -20.4
58 | c1cc2c(cc1Cn1cc(C3CCOC3)nn1)OCO2 (stereo unspecified) | 3.86
59 | Cc1cc2nc(C(C)C)cc(N3CCC(N(C)C)C3)n2n1 (stereo unspecified) | -3.88
60 | Cc1cccnc1N1CCN(C(=O)C(C)n2ccnc2C(C)C)CC1 (stereo unspecified) | -10.3
61 | Cc1cc(C)c2nc(CN3CCC(N4CCOC4=O)CC3)cc(O)c2c1 | -0.213
62 | CCc1cnc(N)nc1NC(C)c1cnn(C)c1 (stereo unspecified) | -0.333
63 | Cc1ocnc1C(=O)N1CCN(Cc2ccccc2)[C@@H]2CS(=O)(=O)C[C@@H]21 | -1.26
64 | Cc1nc(CN(C)C(=O)c2cc(C)sc2NC(=O)C(C)(C)C)no1 | 3.81
65 | O=C(c1ccccc1C(F)(F)F)N1CC[C@@H](N2CCC(O)CC2)[C@H](O)C1 | -2.49
66 | Cc1ccc(C(=O)N2C[C@@H](NS(C)(=O)=O)[C@H](C(C)C)C2)cc1O | -2.62
67 | Cc1ccc(N2CCN(C(=O)C3CN(C)C(=O)N3)CC2=O)cc1 (stereo unspecified) | -2.61
68 | CCCn1ncc(C(=O)N(Cc2cccnc2)C[C@@H]2CCC(=O)N2)c1C | 7.69
69 | COCCN(C)C(C(=O)O)c1cc(Cl)ccc1OC (stereo unspecified) | -6.92

Row | SMILES | cytotoxicity at 10 µM [%]
70 | O=C(N[C@@H]1CCN(c2ncc(Cl)cc2Cl)C[C@H]1O)c1cnccn1 | -8.92
71 | CNc1cc(C)nc(N2CCC3(CC2)[C@H](O)C[C@@H]3O)n1 | -17.5
72 | CCOc1ccccc1-n1c(-c2cn(CC)nc2C)n[nH]c1=O | 2.81
73 | Cc1cc(C(=O)N2C[C@@H](CN3CCCCC3)[C@@H](CO)C2)ccc1O | 0.251
74 | CCCc1ncc(CN(CCOC)Cc2cccs2)cn1 | -0.683
75 | Cc1cccc2c1nc(COCC(=O)O)n2-c1ccsc1 | -0.793
76 | CNC(=O)[C@@H]1C[C@H](N)CN1S(=O)(=O)c1cc(C)c(Cl)cc1C | -0.869
77 | Cc1cc(NC(=O)CNCc2csc(-c3ncccn3)n2)ccc1Cl | -7.21
78 | O=C1CC(NCc2ccccn2)CN1CCc1ccc(F)cc1 (stereo unspecified) | 7.18
79 | O=C(CCCn1ccnc1)N1CCC2(CC1)[C@H](O)C[C@@H]2OCCO | 3.31
80 | O=C1N(Cc2cccc(F)c2F)CCCC1(O)CN1CCCOCC1 (stereo unspecified) | 18.3
81 | Cc1cc(C)c(CNC(=O)N(C)Cc2cccc(F)c2)c(=O)[nH]1 | -1.62
82 | c1ccc(-c2nc(CN3CCOC(Cn4cncn4)C3)cs2)cc1 (stereo unspecified) | -4.33
83 | CC(C)(C)c1n[nH]c(C2CN(C(=O)CCc3ccco3)CCO2)n1 (stereo unspecified) | -8.24
84 | Cn1nccc1C(=O)Nc1cc(C(F)(F)F)c[nH]c1=O | -6.54
85 | COc1cc(CNCCn2cc(C)cn2)cc2c1OCCO2 | -9.07
86 | c1ccc(-c2nc(CN3CCCC3Cn3cncn3)no2)cc1 (stereo unspecified) | -7.22
87 | CC(=O)NCc1ccc(C(=O)NC2CCc3nc(C)cn3C2)o1 (stereo unspecified) | -3.81
88 | Cc1nccn1C1CCCN(C(=O)c2ccnc(-n3ccnc3)c2)C1 (stereo unspecified) | 0.998
89 | COCCN1CCC(CNCc2c[nH]nc2C(C)(C)C)CC1 | -17
90 | Cc1cccc(CN(C)Cc2nc3c(cnn3C)c(=O)[nH]2)c1 | -8.08
91 | CCn1cc(NC(=O)NCC(c2cccc(F)c2)N(C)C)cn1 (stereo unspecified) | 0.633
92 | CCC(O)CN1CCN(C(=O)c2cccn2Cc2ccccc2)CC1 (stereo unspecified) | -8.03

Row | SMILES | cytotoxicity at 10 µM [%]
93 | CCNC(c1cccnc1)c1ccc(F)c(F)c1 (stereo unspecified) | 1.03
94 | C1CC(c2noc(C3CC3)n2)CN(Cc2noc(C3CC3)n2)C1 (stereo unspecified) | -5.16
95 | COCc1nc(C(=O)N2CCCC(n3cccn3)C2)cs1 (stereo unspecified) | -7.42
96 | CC(NC(=O)NCc1ccc(Cl)s1)c1ccccn1 (stereo unspecified) | 1.64
97 | Cc1noc(C(C)C)c1C(=O)N1CCCN(Cc2cscn2)CC1 | -3.56
98 | CCc1nnc(CN2CCN(C(=O)c3ccccn3)CC2)o1 | 3.49
99 | Cc1oc(-c2ccco2)nc1CC(=O)N1CCN(C2CCC2)CC1 | 4.33
100 | CCC(CO)NCc1ccc(-c2ccc(Cl)cc2)o1 (stereo unspecified) | 5.24
101 | c1ccc(OC[C@]23COC[C@H]2CN(Cc2ccoc2)C3)nc1 | -8.63
102 | CN(C)c1ncc2c(c1C(=O)O)CCN(Cc1ccco1)C2 | 3.57
103 | O=C(C1CCOC1)N1C[C@H]2CN(Cc3cccnc3)C(=O)[C@H]2C1 (stereo partly specified) | -108
104 | CN(C)C(=O)N1CCN(Cc2cnn(C)c2)CC2(CNC(=O)C2)C1 (stereo unspecified) | 1.21
105 | O=C(CN1CCN(CC(O)C2CC2)CC1)NCc1ccccc1Cl (stereo unspecified) | 5.23
106 | CN1C(=O)C2(CCN(S(C)(=O)=O)CC2)c2cc(F)ccc21 | -106
107 | CCCC(=O)NC1CCc2c(ccc(=O)n2Cc2csc(C)n2)C1 (stereo unspecified) | 3.79
108 | O=C1C[C@@H]2CC[C@H](CN1)N2C(=O)CCc1ccc2c(c1)OCO2 | -5
109 | CCOc1ncccc1Cn1cc2[nH]cccc-2c1=O | 1.93
110 | O=C1C[C@@H]2CC[C@H](CN1)N2C1CSCCSC1 | -2.26
111 | O=C(c1ccco1)N1C2CCC(O)(CC2)C1CN1CCOCC1 (stereo unspecified) | 6.93
